Data set [1] is described as follows: Cytotoxicity against MT4 cells. It counts as cell-based. The conditions noted are these: human. Summed up: (§1)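 Mock-infected MT-4 or CEM cultures exposed to compound dilutions at 37 °C, with incubation times as in the antiviral runs. Viable cell number determined. Means of at least two separate experiments.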
Data set [2] can be described thus: Cytotoxicity against CEM cells. Format: cell-based. Conditions: human, CEM (CCRF-CEM) cells. Summed up: as §1

As a reminder, the CC50 is the concentration at which the toxic effect on the cells reaches its halfway point.

As to `Fc1cccc(F)c1C1SCc2nc3ccccc3n21` (configuration not stated) [THIAZOLOBENZIMIDAZOLE], the results for the half-maximal cytotoxic concentration (CC50) in data set [1] and in data set [2] were 19.2 µM and 50 µM, respectively.

(Values after ChEMBL document CHEMBL1146344, “Design, synthesis, and evaluation of 2-aryl-3-heteroaryl-1,3-thiazolidin-4-ones as anti-HIV agents” (Bioorg Med Chem, 2007).)
